Source: PubChem BioAssay
TLR4 MyD88 comp: blocks binding of human TLR4 to MyD88 | O00206+Q99836 | inhibition, % at 8.4 µM | actives 0.18% (n = 200,000) | AID 861 | HeLa CL3-4 TLR4/MyD88 BLA complementation, FRET ratio; in the data active = inhibition above about 25%;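 note: 0% = vehicle and 100% = reference inhibitor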
Target sequence (O00206 whole entry, looked up): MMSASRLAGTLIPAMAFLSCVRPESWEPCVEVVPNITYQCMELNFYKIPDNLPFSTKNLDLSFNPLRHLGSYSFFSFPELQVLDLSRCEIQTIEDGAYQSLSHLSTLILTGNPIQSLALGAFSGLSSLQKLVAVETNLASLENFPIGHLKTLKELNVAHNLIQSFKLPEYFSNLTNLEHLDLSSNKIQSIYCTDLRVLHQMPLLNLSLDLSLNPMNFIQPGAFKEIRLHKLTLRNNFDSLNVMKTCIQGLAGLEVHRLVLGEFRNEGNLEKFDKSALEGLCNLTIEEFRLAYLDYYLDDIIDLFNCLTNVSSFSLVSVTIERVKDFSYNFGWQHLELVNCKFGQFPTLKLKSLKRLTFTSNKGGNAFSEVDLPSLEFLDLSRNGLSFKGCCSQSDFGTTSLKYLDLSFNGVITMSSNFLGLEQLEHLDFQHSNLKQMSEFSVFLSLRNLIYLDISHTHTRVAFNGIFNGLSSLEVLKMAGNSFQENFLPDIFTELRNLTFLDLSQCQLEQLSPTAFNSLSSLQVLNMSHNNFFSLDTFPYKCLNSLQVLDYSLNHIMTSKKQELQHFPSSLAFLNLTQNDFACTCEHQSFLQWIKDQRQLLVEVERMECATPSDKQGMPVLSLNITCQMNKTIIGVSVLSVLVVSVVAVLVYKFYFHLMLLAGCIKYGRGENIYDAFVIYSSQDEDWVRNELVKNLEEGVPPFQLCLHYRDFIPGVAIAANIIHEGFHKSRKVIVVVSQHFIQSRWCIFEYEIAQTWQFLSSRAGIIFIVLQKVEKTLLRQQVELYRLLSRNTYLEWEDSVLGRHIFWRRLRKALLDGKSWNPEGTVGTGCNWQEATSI
Target sequence (Q99836 whole entry, looked up): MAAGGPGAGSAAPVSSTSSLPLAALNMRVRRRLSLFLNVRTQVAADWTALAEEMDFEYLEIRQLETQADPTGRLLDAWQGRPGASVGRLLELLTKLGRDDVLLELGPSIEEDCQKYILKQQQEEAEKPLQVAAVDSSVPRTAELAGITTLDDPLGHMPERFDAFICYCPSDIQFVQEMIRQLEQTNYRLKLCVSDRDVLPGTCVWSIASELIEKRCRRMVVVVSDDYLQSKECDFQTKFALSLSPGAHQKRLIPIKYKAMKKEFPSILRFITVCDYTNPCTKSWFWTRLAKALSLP
MT1-MMP act inh: inhibitors of human MT1-MMP activation; HT1080 RFP-PRO-GFP cells, GFP/RFP ratio fluorescence, overnight; percent of plate control window, DMSO zero; GFP/RFP ratio change, % at 20 µM; actives 0.061% (n = 360,000);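 active = GFP/RFP ratio change of at least 30% with cell ATP level not reduced by more than half and red fluorescence within 50% of control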
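Read-out: GFP/RFP fluorescence ratio; Test system: RFP-PRO-GFP reporter HT1080 cells; Compound dosing: single-point 20 µM compound, 1% DMSO; Times: overnight compound exposure at 37 °C.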
SKN-1 block: inhibitors of C. elegans SKN-1; C. elegans VP596 Pgst-4::GFP/RFP ratio, acrylamide-induced, 24 h; AID 624304; inhibition, % at 21.8 µM; actives 0.49% (n = 360,000);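 active = interference check ratio from 0.5 to 1.5 plus GFP to RFP signal ratio inhibition reaching or exceeding a fixed threshold, cut at about 30% in these data, passing the limit was not always enough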
NOD2-RIPK2 inh: inhibitors of human NOD2-RIPK2 interaction | CHO BLA complementation NOD2-RIPK2, CCF4 ratio | inhibition, % at 4.98 µM | actives 0.38% (n = 360,000) | AID 624267; in the data active = inhibition above about 21%;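 note: 0% = vehicle only and 100% = reference blocker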
TLR9-MyD88 block: blocks human TLR9 binding to MyD88; Q9NR96+Q99836; CHO BLA complementation TLR9-MyD88, CCF4 FRET ratio; inhibition, % at 4.98 µM; actives 0.21% (n = 340,000); AID 504734;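 active = inhibition above the mean over all tested compounds plus 3 SD, cut at about 21% in these data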;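 note: 0% = DMSO only wells and 100% = clavulanate BLA inhibitor control wells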
NOD2-RIPK2 conf: confirmation of human NOD2-RIPK2 interaction inhibitors; shares compounds with NOD2-RIPK2 inh; CHO cells, NOD2-RIPK2 BLA complementation, CCF4 FRET; inhibition, % at 4.98 µM; actives 70% (n = 1,200);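 active = mean inhibition across replicates above a set limit taken from the earlier primary screen, cut at about 21% in these data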;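 note: 0% = DMSO-only wells and the high end = clavulanate BLA-blocked wells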
BLA counter: hits BLA reporter in NOD2-RIPK2 inhibitor counterscreen | shares compounds with NOD2-RIPK2 inh | actives 57% (n = 1,200) | CHO BLA reporter, CCF4 FRET ratio | AID 624371 | inhibition, % at 4.98 µM;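 active = mean inhibition above the low-control mean inhibition plus three low-control SD, cut at about 11% in these data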;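 note: 0% = DMSO only wells and 100% = clavulanate high control wells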
* hit, by the source's call; · = no result shown. Shown are actives, neighbours in structure and some others; about 0.99% of the full set was active somewhere.

SMILES	TLR4 MyD88 comp	MT1-MMP act inh	SKN-1 block	NOD2-RIPK2 inh	TLR9-MyD88 block	NOD2-RIPK2 conf	BLA counter
O=C(NNC(=O)c1ccc(Br)s1)c1cccc(Cl)c1	·	2.5	7.0	-7.9	1.7	·	·
COc1ccccc1N(C)S(=O)(=O)c1ccc(C(=O)OCC(N)=O)cc1	-2.6	0.4	4.2	49.9*	6.6	1.0	-3.7
CCCCOC(=O)c1ccc(S(N)(=O)=O)o1	-6.1	3.9	6.3	-2.7	6.9	·	·
C=C(CN(C)C)C(=O)c1ccc(C)cc1C	·	2.3	4.0	33.2*	10.9	93.6*	30.2*
OC[C@@H]1[C@@H](c2ccccc2)C(c2cccc(Cl)c2)=NN1c1ccccc1	·	-2.0	21.9	32.6*	-4.3	27.4*	53.8*
O=[N+]([O-])c1ccc2c(c1)C(N1CCOCC1)/C(=C/COc1ccc(F)cc1)O2 (stereo not drawn)	-5.9	-2.5	3.2	9.4	-4.2	·	·
COc1ccc(-n2nc(C(=O)NCC(=O)N3CCC(C)CC3)c3ccccc3c2=O)c(OC)c1	·	2.3	1.9	-1.6	0.9	·	·
COc1ccc(C2C=C(C)Nc3ncnn32)cc1 (stereo not drawn)	·	0.3	-3.3	-22.6	-0.8	·	·
O=c1[nH]c2cc3c(cc2cc1CN(Cc1nnnn1CC1CCCO1)C1CCCCC1)OCO3 (stereo not drawn)	13.9	-10.3	-0.9	22.2*	19.9	4.5	0.5
CC(C)Cn1c([N+](=O)[O-])nc2c1c(=O)[nH]c(=O)n2C	·	-1.9	-0.4	5.5	1.4	·	·
Cc1cc(OCCn2cc(/C(N)=N/O)c3ccccc32)ccc1Cl	-15.3	3.3	9.0	23.1*	4.3	10.6	7.5
Clc1nssc1=Nc1nncs1	·	1.8	-4.2	26.8*	7.7	28.9*	2.9
COc1ccc(N(CC(=O)NCC2CCCO2)C(=O)CCC(=O)Nc2cc(C)on2)cc1OC (stereo not drawn)	·	-0.5	13.3	-6.5	-5.8	·	·
CN(C)CCCN(C(=O)CCOc1ccccc1)c1nc2ccc(F)cc2s1	6.9	-0.1	0.3	47.1*	17.8	17.4	0.5
O=C(O)c1cccc(-n2c(/C=C/c3ccccc3)nc3ccccc3c2=O)c1	·	-3.8	17.3	5.3	-9.6	·	·
Cc1cccc(NS(=O)(=O)c2cc([N+](=O)[O-])ccc2C)n1	6.5	0.4	-0.3	42.4*	9.9	-2.5	-4.6
CN1OC[C@@H]2CN(S(=O)(=O)c3ccccc3)[C@H](c3ccccc3Br)C[C@@H]21	·	-1.3	5.7	32.7*	·	-4.7	-4.6
C=C1C(=O)[C@]23C[C@H]1CCC2[C@]1(C)CCC[C@@](C)(C(=O)O)C1C[C@@H]3O (stereo partly drawn)	·	-8.1	4.3	22.2*	·	32.7*	2.1
CCC(=NNc1ccc([N+](=O)[O-])cc1[N+](=O)[O-])c1ccccc1	·	18.6	2.1	-15.7	·	·	·
C[N+](C)(C)CCNC(=O)c1ccccc1	·	2.4	-7.1	1.2	·	·	·
O=C(NC1CCCCC1)c1nn2c(C(F)(F)F)cc(-c3ccco3)nc2c1Br	-17.3	-8.7	-13.4	0.4	15.8	·	·
COc1ccccc1N1C(=O)C2C(C(=O)c3ccccc3)=NN(c3ccc(C)cc3)C2C1=O (stereo not drawn)	·	-101.2	-1.4	26.6*	·	66.7*	67.1*
CCOC(=O)c1cc(CC)sc1NC(=O)CN1CCN(C(=O)c2ccco2)CC1	·	-3.9	-6.7	13.9	-5.6	·	·
Cn1cnc([N+](=O)[O-])c1S(=O)(=O)Oc1cccc2ccccc12	·	4.2	-3.6	56.1*	14.7	54.8*	1.3
N#Cc1ccc(CSc2ccc(S(=O)(=O)N3CCCCCC3)cn2)cc1	·	1.6	15.7	-13.9	-6.6	·	·
SMILES	TLR4 MyD88 comp	MT1-MMP act inh	SKN-1 block	NOD2-RIPK2 inh	TLR9-MyD88 block	NOD2-RIPK2 conf	BLA counter
CCN(CC)c1ccc2c(C)c(-c3ccc(N)cc3)c(=O)oc2c1	14.9	-2.1	0.3	27.3*	12.3	23.6*	32.7*
COc1ccc(-c2cn(CCO)c(CCN)n2)cc1	·	-3.2	-4.8	4.3	6.0	·	·
CC(=O)N1CCN(C(=O)c2cccc(NS(=O)(=O)c3ccc(Br)cc3)c2)CC1	·	3.9	0.4	-5.4	0.4	·	·
Cc1c(O)ccc2cc(S(=O)(=O)c3ccccc3)c(=O)oc12	·	-7.5	4.9	34.0*	-0.9	33.4*	57.9*
CCOC(=O)n1c(=O)n(Cc2ccccc2)c2ccccc21	-1.1	5.1	17.7	-0.7	2.9	·	·
O=c1oc2ccccc2c(N2CCCC2)c1CN1CCCC1	-2.0	-0.4	1.2	2.5	-1.9	·	·
Cc1cccc(C)c1NC(=O)C(c1ccccc1)n1c(=O)c(-c2ccccc2)nc2ccccc21 (stereo not drawn)	·	-20.8	2.4	-12.7	·	·	·
CCCCNC(=O)C(=O)NCC1CCCN1S(=O)(=O)c1cccs1 (stereo not drawn)	·	2.2	7.7	-0.7	13.2	·	·
COc1ccccc1OCCn1cc(/C=C(\C#N)C(=O)NCc2cccs2)c2ccccc21	8.3	-0.9	6.3	28.8*	-0.1	-8.3	-0.2
Cc1ccnc(NC(=O)CCC(=O)N(CC(=O)NCc2ccccc2)c2ccc3c(c2)OCO3)c1	2.0	-6.4	18.9	32.2*	-2.6	-5.8	-4.8
CCOC(=O)CNc1c(-c2ccc(OC)cc2)nc2ccc(Cl)cn12	3.0	1.9	2.9	5.1	3.6	·	·
O=C(NCc1cc(C(F)(F)F)ccc1Cl)c1cccc2c1C(=O)c1ccc(N3CCCCC3)cc1S2(=O)=O	·	-109.7	0.4	-3.4	2.1	·	·
Cc1cccc(C)c1NC(=O)C(c1ccccc1F)n1c(=O)c(-c2cc3ccccc3[nH]2)nc2ccccc21 (stereo not drawn)	·	-22.5	-0.7	49.8*	·	46.2*	68.0*
O=C1OCCN1C(=O)[C@H]1[C@H](c2ccc(F)cc2)C(c2cccc(Cl)c2)=NN1c1ccc(Br)cc1	·	-9.5	2.9	26.2*	-12.8	14.7	48.1*
CC(C)C(=O)N[C@H]1CCC2C3CC=C4C[C@@H](O)CC[C@]4(C)C3CC[C@@]21C (stereo partly drawn)	·	2.4	2.3	-4.2	-0.4	·	·
Cc1[nH]nc(C(F)(F)F)c1N=NN1CCOCC1	·	-9.5	6.1	44.3*	-2.1	12.4	-3.7
Cn1c(SCC(=O)NNC(=O)Nc2ccccc2)nnc1-c1ccccc1	·	1.8	13.7	24.0*	15.4	10.8	9.8
O=C(NC1CCCCC1)C(c1ccccc1)n1c(=O)c(-c2cc3ccccc3[nH]2)nc2ccccc21 (stereo not drawn)	·	-10.2	6.4	43.5*	·	40.0*	66.0*
